Reference: ChEMBL document CHEMBL1240350, “In vitro activity of CEM-101 against Streptococcus pneumoniae and Streptococcus pyogenes with defined macrolide resistance mechanisms” (Antimicrob Agents Chemother, 2010)
≈ marks a conversion by molar mass, not a printed value.

What was measured:
Streptococcus pneumoniae [1] = experiment: Antibacterial activity against penicillin-susceptible Streptococcus pneumoniae after overnight incubation by agar dilution method; assay type: functional
Outline: (§1)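 Agar dilution on Mueller-Hinton agar supplemented with 5% sheep blood. Inoculum 10^4 CFU/spot, incubated overnight at 35°C in ambient air. Test strains were clinical pneumococcal isolates. S. pneumoniae ATCC 49619 was included as the quality control strain in each run. MIC range, MIC50 and MIC90 were reported for each susceptibility category.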

Streptococcus pneumoniae [2] = experiment: Antibacterial activity against penicillin-intermediate Streptococcus pneumoniae after overnight incubation by agar dilution method; assay type: functional
Outline: (§2)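 Agar dilution on Mueller-Hinton agar supplemented with 5% sheep blood, inoculum 10^4 CFU/spot, read after overnight incubation at 35°C in ambient air. Clinical isolates with defined genotypes; S. pneumoniae ATCC 49619 quality control strain included in each run. MIC50/MIC90 are MICs inhibiting 50% and 90% of isolates.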

Streptococcus pneumoniae [3] = experiment: Antibacterial activity against Streptococcus pneumoniae harboring erm(B) and mef(A) gene after overnight incubation by agar dilution method; assay type: functional
Outline: (§3)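 Clinical isolates collected 1998–2008, with macrolide-resistance genes confirmed by PCR. MICs by agar dilution on Mueller-Hinton agar with 5% sheep blood. Inoculum 10^4 CFU/spot, incubated overnight at 35°C in ambient air. S. pneumoniae ATCC 49619 was the quality-control strain in every run.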

Streptococcus pneumoniae [4] = experiment: Antibacterial activity against Streptococcus pneumoniae harboring mutation in 23S rRNA after overnight incubation by agar dilution method; assay type: functional; outline: as §3
Streptococcus pneumoniae [5] = experiment: Antibacterial activity against macrolide-resistant Streptococcus pneumoniae harboring mef(A) gene after overnight incubation by agar dilution method; assay type: functional
Outline: (§4)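 Agar dilution MICs on Mueller-Hinton agar with 5% sheep blood. Inoculum 10^4 CFU/spot, incubated overnight at 35°C in ambient air. Clinical S. pneumoniae or group A streptococcal isolates; resistance genotypes (erm(B), erm(A), mef(A)/mef(E)) were assigned by PCR. S. pneumoniae ATCC 49619 served as QC strain in each run. Range, MIC50 and MIC90 reported per phenotype group.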

Streptococcus pneumoniae [6] = experiment: Antibacterial activity against macrolide-resistant Streptococcus pneumoniae harboring erm(B) and mef(A) gene after overnight incubation by agar dilution method; assay type: functional; outline: as §4
Streptococcus pyogenes [7] = experiment: Antibacterial activity against macrolide-susceptible Streptococcus pyogenes after overnight incubation by agar dilution method; assay type: functional; outline: as §2
Streptococcus pyogenes [8] = experiment: Antibacterial activity against Streptococcus pyogenes harboring erm(B) gene after overnight incubation by agar dilution method; assay type: functional; outline: as §3
Streptococcus pyogenes [9] = experiment: Antibacterial activity against Streptococcus pyogenes harboring erm(A) gene after overnight incubation by agar dilution method; assay type: functional; outline: as §3
Streptococcus pyogenes [10] = experiment: Antibacterial activity against macrolide-resistant Streptococcus pyogenes harboring erm(B) gene after overnight incubation by agar dilution method; assay type: functional; outline: as §4
Streptococcus pyogenes [11] = experiment: Antibacterial activity against macrolide-resistant Streptococcus pyogenes harboring erm(A) gene after overnight incubation by agar dilution method; assay type: functional; outline: as §4
Streptococcus pneumoniae [12] = experiment: Antibacterial activity against macrolide-susceptible Streptococcus pneumoniae 1077 after 15 passages and 10 compound-free subculturing by retest method; assay type: functional
Streptococcus pneumoniae [13] = experiment: Antibacterial activity against macrolide-resistant Streptococcus pneumoniae 3665 harboring mef(A) gene after 26 passages and 10 compound-free subculturing by retest method; assay type: functional
Streptococcus pneumoniae [14] = experiment: Antibacterial activity against macrolide-resistant Streptococcus pneumoniae 1076 harboring erm(B) and mef(A) gene after 14 passages and 10 compound-free subculturing by retest method; assay type: functional
Outline: (§5)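 Multistep selection by daily serial passage in subinhibitory drug concentrations. Medium was cation-adjusted Mueller-Hinton broth plus 5% lysed horse blood. Each day the next inoculum came from the tube 1–2 dilutions below the MIC whose turbidity matched the growth control, for up to 50 days. Clone MICs by CLSI macrodilution; identity to the parent confirmed by SmaI PFGE.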

Streptococcus pneumoniae [15] = experiment: Antibacterial activity against macrolide-resistant Streptococcus pneumoniae 1635 harboring erm(A) gene after 49 passages and 10 compound-free subculturing by retest method; assay type: functional; outline: as §5
Streptococcus pneumoniae [16] = experiment: Antibacterial activity against macrolide-resistant Streptococcus pneumoniae 24 harboring erm(B) gene after overnight incubation by agar dilution method; assay type: functional
Streptococcus pneumoniae [17] = experiment: Antibacterial activity against macrolide-resistant Streptococcus pneumoniae 2686 harboring mutation in L4 ribosomal protein after 14 passages and 10 compound-free subculturing by retest method; assay type: functional
Streptococcus pneumoniae [18] = experiment: Antibacterial activity against macrolide-resistant Streptococcus pneumoniae 2686 harboring mutation in L4 ribosomal protein after 25 passages and 10 compound-free subculturing by retest method; assay type: functional
Streptococcus pneumoniae [19] = experiment: Antibacterial activity against macrolide-susceptible Streptococcus pneumoniae 7127 harboring S20N mutation in L4 ribosomal protein and A105V mutation in L22 ribosomal protein after 16 passages and 10 compound-free subculturing by retest method; assay type: functional
Streptococcus pneumoniae [20] = experiment: Antibacterial activity against macrolide-susceptible Streptococcus pneumoniae 7127 harboring S20N mutation in L4 ribosomal protein and A105V mutation in L22 ribosomal protein after 15 passages and 10 compound-free subculturing by retest method; assay type: functional
Streptococcus pneumoniae [21] = experiment: Antibacterial activity against macrolide-resistant Streptococcus pneumoniae 3009 harboring mutation in 23S rRNA after 20 passages and 10 compound-free subculturing by retest method; assay type: functional
Streptococcus pneumoniae [22] = experiment: Antibacterial activity against macrolide-resistant Streptococcus pneumoniae 3665 harboring mef(A) gene after overnight incubation by agar dilution method; assay type: functional
Streptococcus pneumoniae [23] = experiment: Antibacterial activity against macrolide-resistant Streptococcus pneumoniae 1076 harboring erm(B) and mef(A) gene after overnight incubation by agar dilution method; assay type: functional
Streptococcus pneumoniae [24] = experiment: Antibacterial activity against macrolide-resistant Streptococcus pneumoniae 2686 harboring mutation in L4 ribosomal protein after overnight incubation by agar dilution method; assay type: functional
Streptococcus pneumoniae [25] = experiment: Antibacterial activity against macrolide-resistant Streptococcus pneumoniae 3009 harboring mutation in 23S rRNA after overnight incubation by agar dilution method; assay type: functional
Streptococcus pyogenes [26] = experiment: Antibacterial activity against macrolide-susceptible Streptococcus pyogenes 2132 after overnight incubation by agar dilution method
Streptococcus pyogenes [27] = experiment: Antibacterial activity against macrolide-resistant Streptococcus pyogenes 2368 harboring erm(B) gene after overnight incubation by agar dilution method
Streptococcus pyogenes [28] = experiment: Antibacterial activity against macrolide-susceptible Streptococcus pyogenes 2132 after 50 passages following overnight incubation by agar dilution method
Streptococcus pyogenes [29] = experiment: Antibacterial activity against macrolide-resistant Streptococcus pyogenes 2094 harboring erm(A) gene after 5 passages and 10 compound-free subculturing by retest method
Streptococcus pyogenes [30] = experiment: Antibacterial activity against macrolide-resistant Streptococcus pyogenes 2011 harboring mef(A) gene after 35 passages and 10 compound-free subculturing by retest method
Streptococcus pneumoniae [31] = experiment: Antibacterial activity against penicillin-resistant Streptococcus pneumoniae after overnight incubation by agar dilution method; assay type: functional; outline: as §1
Streptococcus pyogenes [32] = experiment: Antibacterial activity against macrolide-resistant Streptococcus pyogenes harboring mef(A) gene after overnight incubation by agar dilution method; assay type: functional; outline: as §4
Streptococcus pyogenes [33] = experiment: Antibacterial activity against macrolide-resistant Streptococcus pyogenes 237 harboring mutation in L4 ribosomal protein after 50 passages following overnight incubation by agar dilution method

## CC[C@H]1OC(=O)[C@@](C)(F)C(=O)[C@H](C)[C@@H](O[C@@H]2O[C@H](C)C[C@H](N(C)C)[C@H]2O)[C@](C)(OC)C[C@@H](C)C(=O)[C@H](C)[C@H]2N(CCCCn3cc(-c4cccc(N)c4)nn3)C(=O)O[C@]12C [SOLITHROMYCIN]
Streptococcus pneumoniae [1]
  MIC50: 0.03 µg/mL (≈ 0.0355 µM)
  MIC90: 0.125 µg/mL (≈ 0.148 µM)
Streptococcus pneumoniae [2]
  MIC50: 0.03 µg/mL (≈ 0.0355 µM)
  MIC90: 0.25 µg/mL (≈ 0.296 µM)
Streptococcus pneumoniae [3]
  MIC50: 0.125 µg/mL (≈ 0.148 µM)
  MIC90: 0.25 µg/mL (≈ 0.296 µM)
Streptococcus pneumoniae [4]
  MIC: 0.002 µg/mL (≈ 0.00237 µM)
Streptococcus pneumoniae [5]
  MIC50: 0.03 µg/mL (≈ 0.0355 µM)
  MIC90: 0.125 µg/mL (≈ 0.148 µM)
Streptococcus pneumoniae [6]
  MIC50: 0.125 µg/mL (≈ 0.148 µM)
  MIC90: 0.25 µg/mL (≈ 0.296 µM)
Streptococcus pyogenes [7]
  MIC50: 0.015 µg/mL (≈ 0.0178 µM)
  MIC90: 0.03 µg/mL (≈ 0.0355 µM)
Streptococcus pyogenes [8]
  MIC50: 0.5 µg/mL (≈ 0.592 µM)
  MIC90: 1 µg/mL (≈ 1.18 µM)
Streptococcus pyogenes [9]
  MIC50: 0.03 µg/mL (≈ 0.0355 µM)
  MIC90: 0.125 µg/mL (≈ 0.148 µM)
Streptococcus pyogenes [10]
  MIC50: 0.5 µg/mL (≈ 0.592 µM)
  MIC90: 1 µg/mL (≈ 1.18 µM)
Streptococcus pyogenes [11]
  MIC50: 0.03 µg/mL (≈ 0.0355 µM)
  MIC90: 0.125 µg/mL (≈ 0.148 µM)
Streptococcus pneumoniae [12]
  MIC: 0.06 µg/mL (≈ 0.071 µM)
Streptococcus pneumoniae [13]
  MIC: 0.06 µg/mL (≈ 0.071 µM)
Streptococcus pneumoniae [14]
  MIC: 2 µg/mL (≈ 2.37 µM)
Streptococcus pneumoniae [15]
  MIC: 0.008 µg/mL (≈ 0.00947 µM)
Streptococcus pneumoniae [16]
  MIC: 0.004 µg/mL (≈ 0.00473 µM)
Streptococcus pneumoniae [17]
  MIC: 0.03 µg/mL (≈ 0.0355 µM)
Streptococcus pneumoniae [18]
  MIC: 0.016 µg/mL (≈ 0.0189 µM)
Streptococcus pneumoniae [19]
  MIC: 0.06 µg/mL (≈ 0.071 µM)
Streptococcus pneumoniae [20]
  MIC: 0.008 µg/mL (≈ 0.00947 µM)
Streptococcus pneumoniae [21]
  MIC: 0.25 µg/mL (≈ 0.296 µM)
Streptococcus pneumoniae [22]
  MIC: 0.03 µg/mL (≈ 0.0355 µM)
Streptococcus pneumoniae [23]
  MIC: 1 µg/mL (≈ 1.18 µM)
Streptococcus pneumoniae [24]
  MIC: 0.03 µg/mL (≈ 0.0355 µM)
Streptococcus pneumoniae [25]
  MIC: 0.016 µg/mL (≈ 0.0189 µM)
Streptococcus pyogenes [26]
  MIC: 0.008 µg/mL (≈ 0.00947 µM)
Streptococcus pyogenes [27]
  MIC: 1 µg/mL (≈ 1.18 µM)
Streptococcus pyogenes [28]
  MIC: 0.016 µg/mL (≈ 0.0189 µM)
Streptococcus pyogenes [29]
  MIC: 0.016 µg/mL (≈ 0.0189 µM)
Streptococcus pyogenes [30]
  MIC: 0.06 µg/mL (≈ 0.071 µM)

## CC[C@H]1OC(=O)[C@H](C)C(=O)[C@H](C)[C@@H](O[C@@H]2O[C@H](C)C[C@H](N(C)C)[C@H]2O)[C@](C)(OC)C[C@@H](C)C(=O)[C@H](C)[C@H]2N(CCCCn3cnc(-c4cccnc4)c3)C(=O)O[C@]12C [TELITHROMYCIN]
Streptococcus pneumoniae [1]
  MIC50: 0.06 µg/mL (≈ 0.0739 µM)
  MIC90: 0.25 µg/mL (≈ 0.308 µM)
Streptococcus pneumoniae [2]
  MIC50: 0.06 µg/mL (≈ 0.0739 µM)
  MIC90: 0.5 µg/mL (≈ 0.616 µM)
Streptococcus pneumoniae [31]
  MIC50: 0.125 µg/mL (≈ 0.154 µM)
  MIC90: 0.5 µg/mL (≈ 0.616 µM)
Streptococcus pneumoniae [3]
  MIC50: 0.5 µg/mL (≈ 0.616 µM)
  MIC90: 1 µg/mL (≈ 1.23 µM)
Streptococcus pneumoniae [4]
  MIC: 0.03 µg/mL (≈ 0.0369 µM)
Streptococcus pneumoniae [5]
  MIC50: 0.125 µg/mL (≈ 0.154 µM)
  MIC90: 0.25 µg/mL (≈ 0.308 µM)
Streptococcus pneumoniae [6]
  MIC50: 0.5 µg/mL (≈ 0.616 µM)
  MIC90: 1 µg/mL (≈ 1.23 µM)
Streptococcus pyogenes [7]
  MIC50: 0.06 µg/mL (≈ 0.0739 µM)
  MIC90: 0.06 µg/mL (≈ 0.0739 µM)
Streptococcus pyogenes [8]
  MIC50: 8 µg/mL (≈ 9.85 µM)
  MIC90: 16 µg/mL (≈ 19.7 µM)
Streptococcus pyogenes [9]
  MIC50: 0.06 µg/mL (≈ 0.0739 µM)
  MIC90: 0.125 µg/mL (≈ 0.154 µM)
Streptococcus pyogenes [10]
  MIC50: 8 µg/mL (≈ 9.85 µM)
  MIC90: 16 µg/mL (≈ 19.7 µM)
Streptococcus pyogenes [32]
  MIC50: 0.5 µg/mL (≈ 0.616 µM)
  MIC90: 1 µg/mL (≈ 1.23 µM)
Streptococcus pyogenes [11]
  MIC50: 0.06 µg/mL (≈ 0.0739 µM)
  MIC90: 0.125 µg/mL (≈ 0.154 µM)
Streptococcus pneumoniae [12]
  MIC: 0.25 µg/mL (≈ 0.308 µM)
Streptococcus pneumoniae [13]
  MIC: 0.06 µg/mL (≈ 0.0739 µM)
Streptococcus pneumoniae [14]
  MIC: > 64 µg/mL
Streptococcus pneumoniae [15]
  MIC: 0.016 µg/mL (≈ 0.0197 µM)
Streptococcus pneumoniae [16]
  MIC: 0.25 µg/mL (≈ 0.308 µM)
Streptococcus pneumoniae [17]
  MIC: 0.06 µg/mL (≈ 0.0739 µM)
Streptococcus pneumoniae [18]
  MIC: 0.5 µg/mL (≈ 0.616 µM)
Streptococcus pneumoniae [19]
  MIC: 0.06 µg/mL (≈ 0.0739 µM)
Streptococcus pneumoniae [20]
  MIC: 0.008 µg/mL (≈ 0.00985 µM)
Streptococcus pneumoniae [21]
  MIC: 0.06 µg/mL (≈ 0.0739 µM)
Streptococcus pneumoniae [22]
  MIC: 0.125 µg/mL (≈ 0.154 µM)
Streptococcus pneumoniae [23]
  MIC: 0.5 µg/mL (≈ 0.616 µM)
Streptococcus pneumoniae [24]
  MIC: 0.06 µg/mL (≈ 0.0739 µM)
Streptococcus pneumoniae [25]
  MIC: 0.016 µg/mL (≈ 0.0197 µM)
Streptococcus pyogenes [26]
  MIC: 0.008 µg/mL (≈ 0.00985 µM)
Streptococcus pyogenes [27]
  MIC: 8 µg/mL (≈ 9.85 µM)
Streptococcus pyogenes [28]
  MIC: 0.03 µg/mL (≈ 0.0369 µM)
Streptococcus pyogenes [29]
  MIC: 0.03 µg/mL (≈ 0.0369 µM)
Streptococcus pyogenes [30]
  MIC: 0.25 µg/mL (≈ 0.308 µM)
Streptococcus pyogenes [33]
  MIC: 0.125 µg/mL (≈ 0.154 µM)
